Results on 59 compounds are retold here after PubChem BioAssay AID504382 (The Scripps Research Institute Molecular Screening Center, 2011).

Screen size: about 2,500 compounds; about 460 (18%) were called active. Only a sample is shown. Values without a mark were called inactive.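 The calls were made as follows: active = mean activation above a cutoff of low control average plus 3 SD from the earlier screen (cut at about 12% in these data); inactive = the rest.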

The nature of this assay: compound fluorescence interference without thin filaments, confirmation, artefact control for cardiac RTF calcium sensitizer project, biochemical (AID 504382). To be noted: IANBD fluorescence interference counterscreen, buffer, EC20 Ca2+; at 7.2 µM; hits give high values; scaled: EC20 calcium 0, EC100 calcium 100. Summed up: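 Medium: MOPS/KCl/MgCl2/EGTA/NTA/DTT buffer, pH 7.2 | Reagent: EC20 calcium, 0.472 mM | Compound dosing: 7.2 µM single dose | Times: 15 min compound exposure at 25 °C | Signal: Fluorescence, 480/540 nm | Measure: Interference relative to controls | Repeats: Triplicate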
A general note: A counterscreen serves to expose hits that act by an unwanted route or on another target.
On to `CCOC(=O)c1sc(N)c(C#N)c1COC(=O)CNC(=O)c1cc(OC)c(OC)c(OC)c1`, for which the fluorescence artifact activation is 3.51%. `CC(=O)c1cc2c(cc1N/C(=N/S(=O)(=O)c1ccc(Br)cc1)c1ccccc1)OCO2`: the fluorescence artifact activation is 0.13%. For the compound `CSC(=NCc1ccco1)NC#N`, the fluorescence artifact activation is 0.12%. The same measure for `O=C(Nc1ccccc1)OC1CCC2CC1CCC2OC(=O)Nc1ccccc1` (centres undefined): -0.01%. The same measure for `Cc1c(O)ccc(/C(Cc2ccc3ccccc3n2)=N\N)c1O`: -0.02%.

In the case of `COc1ccc(N2C(=O)[C@@H]3[C@H](C2=O)[C@H](C(C)=O)N2c4ccccc4C=C[C@@H]32)cc1`, the fluorescence artifact activation is 0.08%. Under `CCOC(=O)c1cc2c(=O)n3ccccc3nc2n(CCOC)c1=NC(=O)c1c(-c2c(F)cccc2Cl)noc1C` stands 0.12%; under `COc1ccc(NC(=O)CSc2nncc3ccccc23)cc1`, 0.15%. As to `CN(Cc1ccccc1)C(=O)c1ccc(NC(=O)Cc2ccc(NC(=O)C3CCCN(S(=O)(=O)c4cccc([N+](=O)[O-])c4)C3)cc2)cc1` (centres undefined), the fluorescence artifact activation is 0.65%. As for `O=C(CCN1C(=O)/C(=C/c2ccccc2)SC1=S)NNC(=O)c1cccnc1`, the fluorescence artifact activation is 0.24%. Take `COc1ccc(NC(=O)CSc2ccc3c4c(cccc24)C(=O)c2ccccc2-3)cc1`: the fluorescence artifact activation was 0.08%.

As to `N#C/C(=C(/O)COC(=O)COc1ccc(Cl)cc1)c1nc2ccccc2[nH]1`, the fluorescence artifact activation is 0%. The same measure for `COc1ccc(-c2nc(/C=C3\C(C)=Nc4ccccc43)c(O)o2)cc1`: 1.03%; for `O=C1/C(=C/c2cccnc2)SC(=S)N1N1CCOCC1`: 0.1%. On to `N#Cc1ccccc1OCC(=O)OCC(=O)c1ccc2c(c1)NC(=O)CO2`, for which the fluorescence artifact activation is 5.5%. Under `CCN(CC)C(=O)C(=O)c1c(-c2ccccc2)[nH]c2ccccc12` stands 6.52%. For `NC(=O)c1c[nH]c2ccccc12`, the fluorescence artifact activation is 288% (active). Under `O=C(O)c1cc(Cl)ccc1-c1ccc(/C=C/c2cc(C(F)(F)F)[nH]c(=O)n2)o1` stands 21.8% (active).

`NS(=O)(=O)c1ccc(-c2ccc(/C=C3\SC(=S)N(C4CCS(=O)(=O)C4)C3=O)o2)cc1` (centres undefined): the fluorescence artifact activation was 3.08%.

For the compound `C#CC[N+](C)(C)CCCCCCCCCC`, the fluorescence artifact activation was 13.8% (active).

For the compound `N#Cc1c(-c2ccccc2F)cc(C2CC2)nc1SCC(=O)c1cccs1`, the fluorescence artifact activation is 0.28%.

As for `CC1CCN(c2ccc3c(c2)S(=O)(=O)c2cccc(C(=O)NC4CCCCC4)c2C3=O)CC1`, the fluorescence artifact activation is 0.04%. As to `Cc1cccc(NC(=O)Cn2cnc3ccc(S(=O)(=O)N4CCC(C)CC4)cc3c2=O)n1`, the fluorescence artifact activation is 3.57%. Regarding `Cc1ccc(C(C)NC(=O)c2cccs2)cc1C` (centres undefined), the fluorescence artifact activation is 174% (active). As for `CCOC(=O)c1sc(=NC(=O)c2cc(OC)c(OC)c(OC)c2)n(C)c1C`, the fluorescence artifact activation was 80.1% (active). The same measure for `O=C(Nc1cccc(Cl)c1)c1cc(S(=O)(=O)NCCc2ccc(Cl)cc2)ccc1F`: 10.6%; for `Cc1ccc(C(=O)NN2C(=O)/C(=C/c3cccn3C)SC2=S)cc1`: 4.27%; for `Cc1ccc(C)c(C2=NNC(=O)CC2)c1`: 0.16%. Under `COc1ccc(/C=C2\SC(=S)N(CCCC(=O)Nc3ccccc3C(=O)O)C2=O)cc1OC` stands 5.03%; under `COc1ccc(-c2nnc(-c3cccnc3)o2)cc1`, 15.1% (active).

With `Oc1[nH]c2ccccc2c1N=Nc1ccccc1F`, the fluorescence artifact activation is -0.02%. In the case of `COc1ccc(-n2nc3c(N4CCC(C(=O)NCc5ccco5)CC4)nnc(C)c3c2C)cc1`, the fluorescence artifact activation was 0.15%.

Turning to `CC1(OC(=O)CCc2ccccc2)C(=O)C=C2C=C(c3ccc(C#N)cc3)N(C3CCCC3)C=C2C1=O` (centres undefined), the fluorescence artifact activation was -0.06%. The same measure for `CSc1nnc(-c2ccc(S(=O)(=O)N3CCCC3)cc2)n1C`: 0.02%; for `CC(Oc1ccc(S(=O)(=O)N2CCCC2)cc1[N+](=O)[O-])C(=O)N(C)c1ccccc1` (centres undefined): 0.2%. Consider `Cc1cc(C)c(NC(=S)N(C)C)c(C)c1`, for which the fluorescence artifact activation was 31.3% (active). Under `Cc1ccccc1-n1c(SCc2c(C)noc2C)nnc1-c1cccnc1` stands 0.05%. Consider `O=C([O-])c1ccccc1-[n+]1c(-c2ccccc2)cc(-c2ccccc2)cc1-c1ccccc1`, for which the fluorescence artifact activation was 0%.

Turning to `CC(=O)N(C)c1ccc(C(O)(C(F)(F)F)C(F)(F)F)cc1`, the fluorescence artifact activation was 7.43%. For `Cc1occc1C(=O)N=Nc1c(O)n(C)c2ccccc12`, the fluorescence artifact activation is 2.27%. The same measure for `CC(=O)NN1C(=O)/C(=C\c2ccc(O)cc2)SC1=S`: 0.69%; for `Cc1ccc(NC(=O)CN(C)c2ccc(S(=O)(=O)N3CCCC3)cn2)cc1`: 18.6% (active); for `O=C(/C=C/c1nc2ccccc2s1)N1CCCCCC1`: 7.06%. Take `CCOc1ccc2noc3c2c1C(=O)c1ccccc1-3`: the fluorescence artifact activation is 0.02%. Under `O=C1c2cccc3cccc(c23)C(=O)N1CC1CCN(S(=O)(=O)c2ccc(F)cc2)CC1` stands 34.6% (active); under `Cc1cccc2cc3c(N)c(C(=O)N4CCc5ccccc54)sc3nc12`, -0.06%; under `COC(=O)C1=C(C(=O)c2ccc(C)cc2)C(c2ccc(OC)c(OC)c2)n2nnnc2N1` (centres undefined), 0%. For `Cc1c(O)c2c3c(cccc3c1O)C(=O)N(c1ccccc1)C2=O`, the fluorescence artifact activation is 6.04%. The same measure for `COc1ccc(CNc2nn[nH]n2)cc1OC`: 2.6%; for `O=C(c1cc(-c2cccs2)nn1-c1ccccc1)N1CCN(S(=O)(=O)c2ccccc2)CC1`: 2.28%; for `O=C(COC(=O)C1CCC(=O)N1)Nc1ccc(Oc2ccccc2)cc1` (centres undefined): 0.14%. As for `O=C(OCCN1C(=O)c2cccc3c(N4CCOCC4)ccc(c23)C1=O)c1ccccc1Cl`, the fluorescence artifact activation was 0.47%. `O=C(N/N=C/c1c(O)ccc2ccccc12)c1cccc(C(F)(F)F)c1`: the fluorescence artifact activation is 53.1% (active). The same measure for `Cc1ccc(/C=C/C(=O)Nc2cccc3cccnc23)o1`: 4.18%; for `COc1ccc(/C=N/NC(=O)c2cccc([N+](=O)[O-])c2)cc1O`: 0.08%. Under `Cc1ccc(Cn2cc(CCC(=O)O)c3ccccc32)cc1` stands 2.34%; under `O=C1NC(=S)S/C1=C/c1ccc(N2CCOCC2)o1`, 1.59%; under `O=C1CCCC(=NNC(=O)c2cc3ccccc3cc2O)C1`, 0.08%.

Consider `c1ccc(CCC2=NCCn3cccc32)cc1`, for which the fluorescence artifact activation was 4.53%.
